Tests used:
Format in all cases: functional
[1] = Cytotoxicity against human UACC257 cells assessed as cell growth at 10 uM after 48 hrs by SRB assay relative to untreated control; conditions: UACC-257, 48 h, read-out: Activity
In short: (§1)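 NCI-60 single-dose screen. Compounds were added to the cultures at 10 μM and incubated for 48 h. The end point was sulforhodamine B protein staining read spectrophotometrically. Growth is reported as percent of untreated control cells.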

[2] = test system: RXF 393; experiment: Cytotoxicity against human RXF393 cells assessed as cell growth at 10 uM after 48 hrs by SRB assay relative to untreated control; conditions: RXF 393, 48 h, read-out: Activity
In short: (§2)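 NCI-60 one-dose screen: each agent added at 10 µM, cultures incubated 48 h. Endpoint by sulforhodamine B protein-binding dye read spectrophotometrically; growth expressed as percent of untreated control cells.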

[3] = test system: BT-549; experiment: Cytotoxicity against human BT549 cells assessed as cell growth at 10 uM after 48 hrs by SRB assay relative to untreated control; conditions: BT-549, 48 h, read-out: Activity
In short: (§3)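 NCI-60 panel screen at a single concentration of 10 μM with 48 h incubation. Cell density measured by sulforhodamine B protein-binding dye and read spectrophotometrically. Growth expressed as percent of untreated control cells.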

[4] = test system: U-251; experiment: Cytotoxicity against human U251 cells assessed as cell growth at 10 uM after 48 hrs by SRB assay relative to untreated control; conditions: U-251, 48 h, read-out: Activity; in short: as §1
[5] = test system: MOLT-4; experiment: Cytotoxicity against human MOLT4 cells assessed as cell growth at 10 uM after 48 hrs by SRB assay relative to untreated control; conditions: MOLT-4, 48 h, read-out: Activity; in short: as §2
[6] = test system: SNB-19; experiment: Cytotoxicity against human SNB19 cells assessed as cell growth at 10 uM after 48 hrs by SRB assay relative to untreated control; conditions: SNB-19, 48 h, read-out: Activity; in short: as §1
[7] = test system: SR; experiment: Cytotoxicity against human SR cells assessed as cell growth at 10 uM after 48 hrs by SRB assay relative to untreated control; conditions: read-out: Activity; in short: as §1
[8] = test system: OVCAR-8; experiment: Cytotoxicity against human OVCAR8 cells assessed as cell growth at 10 uM after 48 hrs by SRB assay relative to untreated control; conditions: OVCAR-8, 48 h, read-out: Activity; in short: as §2
[9] = test system: CAKI-1; experiment: Cytotoxicity against human Caki1 cells assessed as cell growth at 10 uM after 48 hrs by SRB assay relative to untreated control; conditions: CAKI-1, 48 h, read-out: Activity; in short: as §3
[10] = test system: KM12; experiment: Cytotoxicity against human KM12 cells assessed as cell growth at 10 uM after 48 hrs by SRB assay relative to untreated control; conditions: KM12, 48 h, read-out: Activity; in short: as §3
[11] = test system: SNB-75; experiment: Cytotoxicity against human SNB75 cells assessed as cell growth at 10 uM after 48 hrs by SRB assay relative to untreated control; conditions: SNB-75, 48 h, read-out: Activity; in short: as §1
[12] = test system: HCT-15; experiment: Cytotoxicity against human HCT15 cells assessed as cell growth at 10 uM after 48 hrs by SRB assay relative to untreated control; conditions: HCT-15, 48 h, read-out: Activity; in short: as §3
[13] = test system: OVCAR-3; experiment: Cytotoxicity against human OVCAR3 cells assessed as cell growth at 10 uM after 48 hrs by SRB assay relative to untreated control; conditions: OVCAR-3, 48 h, read-out: Activity; in short: as §2
[14] = test system: UACC-62; experiment: Cytotoxicity against human UACC62 cells assessed as cell growth at 10 uM after 48 hrs by SRB assay relative to untreated control; conditions: UACC-62, 48 h, read-out: Activity; in short: as §1
[15] = test system: LOX IMVI; experiment: Cytotoxicity against human LOXIMVI cells assessed as cell growth at 10 uM after 48 hrs by SRB assay relative to untreated control; conditions: read-out: Activity; in short: as §3
[16] = test system: NCI-H322M; experiment: Cytotoxicity against human NCI-H322M cells assessed as cell growth at 10 uM after 48 hrs by SRB assay relative to untreated control; conditions: read-out: Activity; in short: as §2
[17] = test system: MDA-MB-468; experiment: Cytotoxicity against human MDA-MB-468 cells assessed as cell growth at 10 uM after 48 hrs by SRB assay relative to untreated control; conditions: MDA-MB-468, 48 h, read-out: Activity; in short: as §2
[18] = test system: HT-29; experiment: Cytotoxicity against human HT-29 cells assessed as cell growth at 10 uM after 48 hrs by SRB assay relative to untreated control; conditions: HT-29, 48 h, read-out: Activity; in short: as §3
[19] = test system: MCF7; experiment: Cytotoxicity against human MCF7 cells assessed as cell growth at 10 uM after 48 hrs by SRB assay relative to untreated control; conditions: MCF7, 48 h, read-out: Activity; in short: as §3
[20] = test system: MDA-MB-231; experiment: Cytotoxicity against human MDA-MB-231 cells assessed as cell growth at 10 uM after 48 hrs by SRB assay relative to untreated control; conditions: MDA-MB-231, 48 h, read-out: Activity; in short: as §2
[21] = Cytotoxicity against human OVCAR5 cells assessed as cell growth at 10 uM after 48 hrs by SRB assay relative to untreated control; conditions: OVCAR-5, 48 h, read-out: Activity; in short: as §2
[22] = test system: SW-620; experiment: Cytotoxicity against human SW620 cells assessed as cell growth at 10 uM after 48 hrs by SRB assay relative to untreated control; conditions: SW-620, 48 h, read-out: Activity; in short: as §1
[23] = test system: NCI-H522; experiment: Cytotoxicity against human NCI-H522 cells assessed as cell growth at 10 uM after 48 hrs by SRB assay relative to untreated control; conditions: NCI-H522, 48 h, read-out: Activity; in short: as §2
[24] = test system: PC-3; experiment: Cytotoxicity against human PC3 cells assessed as cell growth at 10 uM after 48 hrs by SRB assay relative to untreated control; conditions: PC-3, 48 h, read-out: Activity; in short: as §2
[25] = test system: K562; experiment: Cytotoxicity against human K562 cells assessed as cell growth at 10 uM after 48 hrs by SRB assay relative to untreated control; conditions: K562, 48 h, read-out: Activity; in short: as §3
[26] = test system: 786-0; experiment: Cytotoxicity against human […] cells assessed as cell growth at 10 uM after 48 hrs by SRB assay relative to untreated control; conditions: 786-0, 48 h, read-out: Activity; in short: as §3
[27] = test system: ACHN; experiment: Cytotoxicity against human ACHN cells assessed as cell growth at 10 uM after 48 hrs by SRB assay relative to untreated control; conditions: read-out: Activity; in short: as §3
[28] = test system: COLO 205; experiment: Cytotoxicity against human COLO205 cells assessed as cell growth at 10 uM after 48 hrs by SRB assay relative to untreated control; conditions: COLO 205, 48 h, read-out: Activity; in short: as §3
[29] = test system: NCI-H226; experiment: Cytotoxicity against human NCI-H226 cells assessed as cell growth at 10 uM after 48 hrs by SRB assay relative to untreated control; conditions: NCI-H226, 48 h, read-out: Activity; in short: as §2
[30] = test system: NCI-H460; experiment: Cytotoxicity against human NCI-H460 cells assessed as cell growth at 10 uM after 48 hrs by SRB assay relative to untreated control; conditions: NCI-H460, 48 h, read-out: Activity; in short: as §2
[31] = Cytotoxicity against human UO31 cells assessed as cell growth at 10 uM after 48 hrs by SRB assay relative to untreated control; conditions: UO-31, 48 h, read-out: Activity; in short: as §1

Row | Compound | growth at 10 µM [1] [%] | growth at 10 µM [2] [%] | growth at 10 µM [3] [%] | growth at 10 µM [4] [%] | growth at 10 µM [5] [%] | growth at 10 µM [6] [%] | growth at 10 µM [7] [%] | growth at 10 µM [8] [%] | growth at 10 µM [9] [%] | growth at 10 µM [10] [%] | growth at 10 µM [11] [%] | growth at 10 µM [12] [%] | growth at 10 µM [13] [%] | growth at 10 µM [14] [%] | growth at 10 µM [15] [%] | growth at 10 µM [16] [%] | growth at 10 µM [17] [%] | growth at 10 µM [18] [%] | growth at 10 µM [19] [%] | growth at 10 µM [20] [%] | also measured
1 | COc1ccc(C2=Nc3nc4ccccn4c3C(=O)[C@H](Cc3ccccc3)N2)cc1 | 92.3 | 107 | 85.3 | 95.3 | 113 | 103 | 105 | 91.4 | 87.7 | 99.9 | 77.5 | 101 | 110 | 99.5 | 95.2 | 106 | 98.5 | 117 | 90.1 | 121 | growth at 10 µM [21]: 107%; growth at 10 µM [22]: 100%; growth at 10 µM [23]: 94.7%; growth at 10 µM [24]: 91.8%; growth at 10 µM [25]: 86%; growth at 10 µM [26]: 101%; growth at 10 µM [27]: 101%; growth at 10 µM [28]: 127%; growth at 10 µM [29]: 98.6%; growth at 10 µM [30]: 104%; growth at 10 µM [31]: 83.5%
2 | O=C1Nc2nc3ccccn3c2C(=O)[C@H](Cc2ccccc2)N1 | 89.8 | 105 | 96.9 | 93.2 | 110 | 103 | 107 | 95.8 | 96.2 | 100 | 79.1 | 94.6 | 101 | 104 | 93.5 | 103 | 98.4 | 106 | 95.7 | 106 | growth at 10 µM [21]: 95%; growth at 10 µM [22]: 101%; growth at 10 µM [23]: 94%; growth at 10 µM [24]: 95.2%; growth at 10 µM [25]: 106%; growth at 10 µM [26]: 99.2%; growth at 10 µM [27]: 97%; growth at 10 µM [28]: 126%; growth at 10 µM [29]: 104%; growth at 10 µM [30]: 103%; growth at 10 µM [31]: 90.2%
3 | O=C1c2c(nc3ccccn23)NC(=O)N2CCC[C@@H]12 | 91 | 104 | 82.8 | 95.8 | 120 | 104 | 126 | 94.2 | 97.9 | 105 | 96.5 | 99.9 | 108 | 104 | 92.8 | 106 | 93.5 | 106 | 99.9 | 118 | growth at 10 µM [21]: 101%; growth at 10 µM [22]: 106%; growth at 10 µM [23]: 106%; growth at 10 µM [24]: 93.8%; growth at 10 µM [26]: 98.6%; growth at 10 µM [27]: 101%; growth at 10 µM [28]: 123%; growth at 10 µM [29]: 100%; growth at 10 µM [30]: 105%; growth at 10 µM [31]: 95.1%

From ChEMBL document CHEMBL3124806, “Imidazopyridine-fused [1,3]-diazepinones: synthesis and antiproliferative activity” (Eur J Med Chem, 2014)
